Results from ChEMBL document CHEMBL4330057, “Second generation of diazachrysenes: Protection of Ebola virus infected mice and mechanism of action” (Eur J Med Chem, 2019).
Calls of active or inactive are those of the source. No cut-off for these calls is given here.

How the values were obtained:
Zaire ebolavirus [1] = experiment: Antiviral activity against VSV pseudotyped Ebolavirus Mayinga expressing GFP infected in human HeLa cells assessed as inhibition of viral infection at 10 uM pre-incubated for 2 hrs followed by viral infection and measured after 8 hrs by cell mask deep red staining based assay; type: functional, organism-based; conditions: 1976
How it was run: (§1)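 HeLa cells pretreated 2 h with compound, then infected with rVSV-EBOV-GP-GFP (8 h) or VSV-GFP (6 h), and stained with Cell Mask Deep Red. Relative inhibition = 1 minus (% GFP-expressing cells normalised to mock). Mean ± SD of three replicates, representative of three independent experiments.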

HeLa [2] = experiment: Induction of lysosomotropism in human HeLa cells infected with Ebolavirus assessed as increase in fluorescence intensity of acid compartments at 10 uM for 1 hr by Lysosensor DND189 staining based assay; type: functional, cell-based
How it was run: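 HeLa cells were pretreated 1 h with compound (Bafilomycin A1 at 0.01 μM as acidification control), then stained with LysoSensor DND 189 for 10 min and washed. Live imaging at Ex/Em 443/505 nm. Fluorescence intensity per area was quantified by image analysis. Eight wells per point, about 3000 cells/well, mean ± SD, three independent experiments.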

HeLa [3] = experiment: Induction of lysosomotropism in human HeLa cells infected with Ebolavirus assessed as increase in lysosome concentration in juxtanuclear region at 10 uM for 2 hrs by acridine orange staining based assay; type: functional, cell-based
How it was run: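 HeLa cells were pretreated with compound for 2 h, then given acridine orange for 30 min and washed. Red AO fluorescence in acidic compartments was imaged, and total intensity and average area were scored by high-content imaging. Eight wells per point, about 3000 cells/well, mean ± SD, representative of three independent experiments.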

[4] = target: Cathepsin B (Homo sapiens) (UniProt P07858); experiment: Inhibition of cathepsin B activity in human HeLa cells at 10 uM after 12 hrs by magic red substrate based fluorescence assay; type: cell-based
How it was run: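 HeLa cells were exposed to compound for 12 h, then given the Magic Red cathepsin B peptide reporter, washed, and imaged at Ex/Em 590/630. Total intensity and average area of red fluorescence were scored by high-content analysis. Eight wells per point, about 3000 cells/well, mean ± SD, three independent experiments.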

Ebolavirus [5] = experiment: Antiviral activity against Ebolavirus; type: functional, organism-based; conditions: Orthoebolavirus
Ebolavirus [6] = experiment: Antiviral activity against Ebolavirus infected in monkey assessed as protection against viral infection at 3.3 mg/kg/day relative to control; type: functional
Ebolavirus [7] = experiment: Antiviral activity against Ebolavirus H. sapiens-wt/1995/Kikwit-9510621 infected in human HeLa cells assessed as inhibition of viral infection pretreated for 2 hrs followed by viral infection and measured after 48 hrs by EboV GP immunostaining based high content imaging analysis; type: functional, organism-based
[8] = Cytotoxicity against human HeLa cells after 2 hrs by high content imaging analysis; type: cell-based
[9] = Selectivity index, ratio of CC50 for human HeLa cells to EC50 for Ebolavirus H. sapiens-wt/1995/Kikwit-9510621 infected in human HeLa cells; type: toxicity, cell-based; conditions: read-out: Ratio CC50/EC50
Ebolavirus [10] = experiment: Antiviral activity against Ebolavirus infected in mouse assessed as protection against viral infection at 20 mg/kg/day relative to control; type: functional
Ebolavirus [11] = experiment: Antiviral activity against Ebolavirus infected in mouse assessed as protection against viral infection at 24 mg/kg/day relative to control; type: functional
[12] = Stability in plasma (unknown origin) after 1 hr at 37 degC; type: ADME, cell-free; conditions: read-out: Stability
How it was run: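 Compound was incubated in plasma for 1 h at 37 °C, and the percent remaining was reported.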

[13] = Solubility of the compound in pH 7.4 buffer by laser nephelometric method; type: physicochemical
How it was run: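 Solubility at pH 7.4 was measured by laser nephelometry (light scattering), in triplicate.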

Cytochrome P450 3A4 [14] = target: T1, Cytochrome P450 3A4 (Homo sapiens, UniProt P08684); experiment: Inhibition of CYP3A4 (unknown origin) using 7-benzyloxyquinoline as substrate; type: ADME
How it was run: (§2)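 CYP IC50 was taken from the net fluorescent signal after incubation at 37 °C for a set time with active cytochrome P450 enzyme and a fluorescent probe substrate.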

Cytochrome P450 3A4 [15] = target: T1, Cytochrome P450 3A4; experiment: Inhibition of CYP3A4 (unknown origin) using dibenzylfluorescein as substrate; type: ADME; how it was run: as §2
Cytochrome P450 3A4 [16] = target: T1, Cytochrome P450 3A4; experiment: Inhibition of CYP3A4 (unknown origin) using 7-benzyloxy-4-trifluoromethylcoumarin as substrate; type: ADME; how it was run: as §2
Cytochrome P450 2D6 = Cytochrome P450 2D6 (Homo sapiens, UniProt P10635); experiment: Inhibition of CYP2D6 (unknown origin) using 3-(2-(N, N-Diethyl-N-methylamino)ethyl)-7-Methoxy-4-Methylcoumarin as substrate; type: ADME; conditions: read-out: INH; how it was run: as §2
Cytochrome P450 2C19 = Cytochrome P450 2C19 (Homo sapiens, UniProt P33261); experiment: Inhibition of CYP2C19 (unknown origin) using CEC as substrate; type: ADME; how it was run: as §2
[17] = Clearance in mouse liver microsomes after 1 hr; type: ADME, Microsome; conditions: read-out: CLH
How it was run: (§3)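 Substrate depletion with mouse or human liver microsomes, 1 h at 37 °C. Clearance (μL/min/mg) and half-life derived.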

[18] = Clearance in human liver microsomes after 1 hr; type: ADME, Microsome; conditions: read-out: CLH; how it was run: as §3
[19] = Half life in mouse liver microsomes; type: ADME, Microsome; how it was run: as §3
[20] = Half life in human liver microsomes; type: ADME, Microsome; how it was run: as §3
[21] = Solubility of the compound in deionized water; type: physicochemical
Zaire ebolavirus [22] = experiment: Antiviral activity against Ebolavirus Mayinga infected in Balb/c mouse assessed as protection against viral infection by measuring host survival at 10 mg/kg, ip administered 2 hrs prior to viral infection daily for 6 days and measured for 14 days relative to control; type: functional, 1976
Zaire ebolavirus [23] = experiment: Antiviral activity against VSV pseudotyped Ebolavirus Mayinga expressing GFP infected in human HeLa cells assessed as inhibition of viral infection at 2 uM pre-incubated for 2 hrs followed by viral infection and measured after 8 hrs by cell mask deep red staining based assay; type: functional, organism-based; conditions: 1976; how it was run: as §1
[24] = tested on: Vesicular stomatitis virus; experiment: Antiviral activity against VSV expressing GFP infected in human HeLa cells assessed as inhibition of viral infection at 2 uM pre-incubated for 2 hrs followed by viral infection and measured after 6 hrs by cell mask deep red staining based assay; type: functional, organism-based; how it was run: as §1
Zaire ebolavirus [25] = experiment: Antiviral activity against VSV pseudotyped Ebolavirus Mayinga expressing GFP infected in human HeLa cells assessed as inhibition of viral infection up to 50 uM pre-incubated for 2 hrs followed by viral infection and measured after 8 hrs by high content imaging analysis; type: functional, organism-based; conditions: 1976; how it was run: as §1
[26] = tested on: Vesicular stomatitis virus; experiment: Antiviral activity against VSV expressing GFP infected in human HeLa cells assessed as inhibition of viral infection at 50 uM pre-incubated for 2 hrs followed by viral infection and measured after 6 hrs by cell mask deep red staining based assay; type: functional, organism-based; how it was run: as §1
[27] = tested on: Vesicular stomatitis virus; experiment: Antiviral activity against VSV expressing GFP infected in human HeLa cells assessed as inhibition of viral infection at 0.1 uM pre-incubated for 2 hrs followed by viral infection and measured after 6 hrs by cell mask deep red staining based assay; type: functional, organism-based; how it was run: as §1
Ebolavirus [28] = experiment: Antiviral activity against Ebolavirus infected in mouse assessed as protection against viral infection at 30 mg/kg/day relative to control; type: functional
Ebolavirus [29] = experiment: Antiviral activity against Ebolavirus infected in mouse assessed as protection against viral infection at 300 mg/kg/day relative to control; type: functional
[30] = Orthoebolavirus, H. sapiens-wt/1995/Kikwit-9510621, HeLa
[31] = Orthoebolavirus, H. sapiens-wt/1995/Kikwit-9510621, HeLa, read-out: EC50

T1 sequence (P08684 whole entry): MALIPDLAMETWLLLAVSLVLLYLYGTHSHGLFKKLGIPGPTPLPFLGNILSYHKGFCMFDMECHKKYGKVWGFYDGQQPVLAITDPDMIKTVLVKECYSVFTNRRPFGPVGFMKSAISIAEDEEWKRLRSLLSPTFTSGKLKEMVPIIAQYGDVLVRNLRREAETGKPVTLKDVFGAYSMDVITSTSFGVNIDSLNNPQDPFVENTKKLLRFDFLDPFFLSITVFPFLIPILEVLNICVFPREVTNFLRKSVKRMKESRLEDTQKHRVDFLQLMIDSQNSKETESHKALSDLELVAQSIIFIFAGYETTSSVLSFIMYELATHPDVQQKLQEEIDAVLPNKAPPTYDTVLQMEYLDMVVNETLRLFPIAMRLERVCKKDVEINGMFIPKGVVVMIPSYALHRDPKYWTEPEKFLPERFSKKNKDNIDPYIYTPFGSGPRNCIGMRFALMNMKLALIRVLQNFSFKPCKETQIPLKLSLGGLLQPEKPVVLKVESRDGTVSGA
Cytochrome P450 2C19, sequence (P33261 whole entry): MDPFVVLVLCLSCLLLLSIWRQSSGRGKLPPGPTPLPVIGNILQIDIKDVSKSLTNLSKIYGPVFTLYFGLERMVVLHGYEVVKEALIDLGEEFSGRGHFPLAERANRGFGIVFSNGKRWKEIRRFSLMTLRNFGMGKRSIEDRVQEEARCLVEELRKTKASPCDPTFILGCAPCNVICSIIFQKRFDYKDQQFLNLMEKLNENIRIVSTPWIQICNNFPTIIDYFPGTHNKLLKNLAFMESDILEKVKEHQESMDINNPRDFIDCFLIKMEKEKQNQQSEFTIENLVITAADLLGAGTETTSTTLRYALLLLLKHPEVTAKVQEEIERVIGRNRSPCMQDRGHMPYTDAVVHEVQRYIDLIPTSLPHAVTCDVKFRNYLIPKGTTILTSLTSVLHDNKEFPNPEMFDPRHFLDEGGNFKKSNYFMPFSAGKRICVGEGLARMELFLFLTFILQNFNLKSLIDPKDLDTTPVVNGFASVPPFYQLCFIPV
Cytochrome P450 2D6, sequence (P10635 whole entry): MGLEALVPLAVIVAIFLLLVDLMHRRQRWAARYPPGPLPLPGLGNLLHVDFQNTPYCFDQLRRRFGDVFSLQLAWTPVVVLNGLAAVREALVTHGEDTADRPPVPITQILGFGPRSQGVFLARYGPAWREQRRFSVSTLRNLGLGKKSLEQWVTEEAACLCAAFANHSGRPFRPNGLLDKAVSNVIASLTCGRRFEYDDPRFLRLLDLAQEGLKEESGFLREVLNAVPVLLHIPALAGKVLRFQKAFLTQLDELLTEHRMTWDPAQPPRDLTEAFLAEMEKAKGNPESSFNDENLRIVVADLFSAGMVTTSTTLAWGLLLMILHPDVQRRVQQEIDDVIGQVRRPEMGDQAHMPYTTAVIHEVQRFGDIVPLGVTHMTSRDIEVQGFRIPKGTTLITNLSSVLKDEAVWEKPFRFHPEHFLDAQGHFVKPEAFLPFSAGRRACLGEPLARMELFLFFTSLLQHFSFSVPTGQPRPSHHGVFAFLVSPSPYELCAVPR

In the case of `CCN(CC)Cc1cc(Nc2ccnc3cc(Cl)ccc23)ccc1O`, the Activity (Zaire ebolavirus [1]) is reported as “Active”, the Activity (HeLa [2]) is reported as “inactive” and the Activity (HeLa [3]) is reported as “Active”. For the same compound, the inhibition [4] was “inactive”.
For `CCC(CC)COC(=O)[C@H](C)N[P@](=O)(OC[C@H]1O[C@@](C#N)(c2ccc3c(N)ncnn23)[C@H](O)[C@@H]1O)Oc1ccccc1`, the EC50 (Ebolavirus [5]) was 0.06 to 0.14 µM and the Activity (Ebolavirus [6]) was 100%.
With `CCN(CC)CCCNc1ccnc2c1ccc1c2ccc2c(NCCN3CCOCC3)ccnc21` the EC90 (Ebolavirus [7]; [30]) was 4.85 µM, the EC50 (Ebolavirus [7]; [31]) was 0.79 µM and the CC50 at 2 h [8] was over 10 µM. It also gave a selectivity ratio [9] of over 12.6.
Work on `Clc1ccc2c(NCCCCNc3ccnc4cccnc34)ccnc2c1` yielded an EC90 (Ebolavirus [7]; [30]) of 13 µM, an EC50 (Ebolavirus [7]; [31]) of 2.87 µM and a CC50 at 2 h [8] of over 25 µM. For the same compound, the selectivity ratio [9] was over 8.7.
In the case of `CN[C@H]1CC[C@@H](c2ccc(Cl)c(Cl)c2)c2ccccc21` [SERTRALINE], the Activity (Ebolavirus [10]) is reported as 70%.
For `OC(CNc1ccnc2c(NCC(O)CN3CCOCC3)ccnc12)CN1CCOCC1` (configuration not stated), the EC50 (Ebolavirus [7]) was “Not Active”.
`CC(C)COCC(CN(Cc1ccccc1)c1ccccc1)N1CCCC1` (configuration not stated) [BEPRIDIL] gave an Activity (Ebolavirus [11]) of 100%.
`CCN(CC)CCCC(C)Nc1ccnc2c(NC(C)CCCN(CC)CC)ccnc12` (configuration not stated) gave an EC90 (Ebolavirus [7]; [30]) of 4.73 µM, an EC50 (Ebolavirus [7]; [31]) of 0.78 µM and a CC50 at 2 h [8] of over 10 µM. It also gave a selectivity ratio [9] of over 13, a remaining at 1 h [12] of over 85% and a solubility kinetic [13] of over 0.05 mg/mL. It also gave an INH (Cytochrome P450 3A4 [14]) of over 10 µM, an INH (Cytochrome P450 3A4 [15]) of over 10 µM and an INH (Cytochrome P450 3A4 [16]) of over 10 µM. The IC50 (Cytochrome P450 2D6) was 8 µM, the INH (Cytochrome P450 2C19) was 3.6 µM and the microsomal CLint [17] was 32.9 µL/min/mg. The microsomal CLint [18] was under 23 µL/min/mg, the half-life [19] was 42 min and the half-life [20] was over 60 min. The solubility [21] was at least 25 mg/mL, the Activity (Zaire ebolavirus [22]) was 40% and the Activity (Zaire ebolavirus [23]) was “Active”. The Activity [24] was “inactive”, the Activity (Zaire ebolavirus [25]) was “Active” and the Activity [26] was “Active”. The Activity [27] was “inactive”.
Compound `NC(=O)c1nc(F)cnc1O` has an EC50 (Ebolavirus [5]) of 67 µM and an Activity (Ebolavirus [28]) of 100%.
Work on `Nc1ncnc2c(C[C@@H]3N[C@H](CO)[C@@H](O)[C@H]3O)c[nH]c12` yielded an EC50 (Ebolavirus [5]) of 3.4 to 11.8 µM and an Activity (Ebolavirus [29]) of 100%.
In the case of `NCCCCNc1ccnc2c1ccc1c2ccc2c(NCCCCN)ccnc21`, the EC90 (Ebolavirus [7]; [30]) is reported as 23.5 µM, the EC50 (Ebolavirus [7]; [31]) is reported as 10 µM and the CC50 at 2 h [8] is reported as over 10 µM. It also gave a selectivity ratio [9] of over 1.
For `c1cc(NCCCN2CCOCC2)c2nccc(NCCCN3CCOCC3)c2n1`, the EC50 (Ebolavirus [7]; [31]) was 10 µM.
`CN(C)CCOCCNc1ccnc2c1ccc1c2ccc2c(NCCOCCN(C)C)ccnc21` showed an EC90 (Ebolavirus [7]; [30]) of 6.74 µM, an EC50 (Ebolavirus [7]; [31]) of 3.53 µM and a CC50 at 2 h [8] of 7 µM. It also gave a selectivity ratio [9] of 2.
